In brackets after ≈: the same amount, converted by molar mass.
tested on: Radical scavenging activity; test: Antioxidant activity assessed as DPPH free radical scavenging activity at 300 ug/mL after 20 min by UV-Vis spectrophotometric analysis; format: functional; conditions: not given
In short: (§1)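 DPPH radical scavenging: samples were held at room temperature for 20 min in the dark, and absorbance was read at 517 nm. The control contained DMSO without compound, and methanol was used for baseline correction. Scavenging percentage was calculated from the absorbances.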

Structure (SMILES) | Activity [%]
COc1cc(C2CC(c3ccc(C)cc3)=Cc3n[nH]c(O)c32)cc(OC)c1OC (configuration not stated) | 90.2
Cc1ccc(C2CC(c3ccccc3)=Cc3n[nH]c(O)c32)cc1 (configuration not stated) | 81.8

tested on: Radical scavenging activity; test: Antioxidant activity assessed as DPPH free radical scavenging activity at 400 ug/mL after 20 min by UV-Vis spectrophotometric analysis; format: functional; conditions: not given; in short: as §1

Structure (SMILES) | Activity [%]
COc1cc(C2CC(c3ccc(C)cc3)=Cc3n[nH]c(O)c32)cc(OC)c1OC (configuration not stated) | 90.3
Cc1ccc(C2CC(c3ccccc3)=Cc3n[nH]c(O)c32)cc1 (configuration not stated) | 85.7

tested on: Radical scavenging activity; test: Antioxidant activity assessed as DPPH free radical scavenging activity at 10 ug/mL after 20 min by UV-Vis spectrophotometric analysis; format: functional; conditions: not given; in short: as §1

Structure (SMILES) | Activity [%]
COc1cc(C2CC(c3ccc(C)cc3)=Cc3n[nH]c(O)c32)cc(OC)c1OC (configuration not stated) | 15
Cc1ccc(C2CC(c3ccccc3)=Cc3n[nH]c(O)c32)cc1 (configuration not stated) | 9.2

tested on: Radical scavenging activity; test: Antioxidant activity assessed as DPPH free radical scavenging activity at 200 ug/mL after 20 min by UV-Vis spectrophotometric analysis; format: functional; conditions: not given; in short: as §1

Structure (SMILES) | Activity [%]
COc1cc(C2CC(c3ccc(C)cc3)=Cc3n[nH]c(O)c32)cc(OC)c1OC (configuration not stated) | 91.8
Cc1ccc(C2CC(c3ccccc3)=Cc3n[nH]c(O)c32)cc1 (configuration not stated) | 69.9

tested on: Radical scavenging activity; test: Antioxidant activity assessed as DPPH free radical scavenging activity at 80 ug/mL after 20 min by UV-Vis spectrophotometric analysis; format: functional; conditions: not given; in short: as §1

Structure (SMILES) | Activity [%]
COc1cc(C2CC(c3ccc(C)cc3)=Cc3n[nH]c(O)c32)cc(OC)c1OC (configuration not stated) | 89.9
Cc1ccc(C2CC(c3ccccc3)=Cc3n[nH]c(O)c32)cc1 (configuration not stated) | 36.4

tested on: Pseudomonas aeruginosa; test: Antibacterial activity against Pseudomonas aeruginosa MTCC 2581 assessed as growth inhibition at 100 ug/disk after 24 hr by disk diffusion method; format: functional; conditions: MTCC 2581, 24 h, read-out: DIZ
In short: (§2)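 Disk diffusion on nutrient agar. Strains kept on NA slants at 37 °C and subcultured in nutrient broth before testing. A log-phase culture was spread on solidified medium, and sterile disks were loaded with compound from DMSO stock. DMSO served as control, with commercial antibiotics for reference. Plates ran 24 h at 37 °C, and inhibition zones (mm) were read in quadruplicate.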

Structure (SMILES) | zone of inhibition at 100 µg/disc [mm]
COc1cc(C2CC(c3ccc(C)cc3)=Cc3n[nH]c(O)c32)cc(OC)c1OC (configuration not stated) | 0
Cc1ccc(C2CC(c3ccccc3)=Cc3n[nH]c(O)c32)cc1 (configuration not stated) | 10

tested on: Radical scavenging activity; test: Antioxidant activity assessed as DPPH free radical scavenging activity after 20 min by UV-Vis spectrophotometric analysis; format: functional; design: concentration or dose not given beside the values; conditions: not given; in short: as §1

Structure (SMILES) | Activity [%] | IC50 [µg/mL]
COc1cc(C2CC(c3ccc(C)cc3)=Cc3n[nH]c(O)c32)cc(OC)c1OC (configuration not stated) | 56.9 | 29.7 (≈ 75.7 µM)
Cc1ccc(C2CC(c3ccccc3)=Cc3n[nH]c(O)c32)cc1 (configuration not stated) | 18.2 | 106.62 (≈ 353 µM)

tested on: Bacillus thuringiensis; test: Antibacterial activity against Bacillus thuringiensis MTCC 6941 assessed as growth inhibition at 100 ug/disk after 24 hr by disk diffusion method; format: functional; conditions: MTCC 6941, 24 h, read-out: DIZ; in short: as §2

Structure (SMILES) | zone of inhibition at 100 µg/disc [mm]
COc1cc(C2CC(c3ccc(C)cc3)=Cc3n[nH]c(O)c32)cc(OC)c1OC (configuration not stated) | 0
Cc1ccc(C2CC(c3ccccc3)=Cc3n[nH]c(O)c32)cc1 (configuration not stated) | 0

tested on: Radical scavenging activity; test: Antioxidant activity assessed as DPPH free radical scavenging activity at 40 ug/mL after 20 min by UV-Vis spectrophotometric analysis; format: functional; conditions: not given; in short: as §1

Structure (SMILES) | Activity [%]
COc1cc(C2CC(c3ccc(C)cc3)=Cc3n[nH]c(O)c32)cc(OC)c1OC (configuration not stated) | 56.9
Cc1ccc(C2CC(c3ccccc3)=Cc3n[nH]c(O)c32)cc1 (configuration not stated) | 18.2

tested on: Radical scavenging activity; test: Antioxidant activity assessed as DPPH free radical scavenging activity at 20 ug/mL after 20 min by UV-Vis spectrophotometric analysis; format: functional; conditions: not given; in short: as §1

Structure (SMILES) | Activity [%]
COc1cc(C2CC(c3ccc(C)cc3)=Cc3n[nH]c(O)c32)cc(OC)c1OC (configuration not stated) | 26.4
Cc1ccc(C2CC(c3ccccc3)=Cc3n[nH]c(O)c32)cc1 (configuration not stated) | 14.5

tested on: Xanthomonas oryzae; test: Antibacterial activity against Xanthomonas oryzae ITCC B-47 assessed as as growth inhibition at 100 ug/disk after 24 hr by disk diffusion method; format: functional; conditions: ITCC B-47, 24 h, read-out: DIZ

Structure (SMILES) | zone of inhibition at 100 µg/disc [mm]
COc1cc(C2CC(c3ccc(C)cc3)=Cc3n[nH]c(O)c32)cc(OC)c1OC (configuration not stated) | 0
Cc1ccc(C2CC(c3ccccc3)=Cc3n[nH]c(O)c32)cc1 (configuration not stated) | 0

tested on: Klebsiella pneumoniae; test: Antibacterial activity against Klebsiella pneumoniae MTCC 7028 assessed as growth inhibition at 100 ug/disk after 24 hr by disk diffusion method; format: functional; conditions: MTCC 7028, 24 h, read-out: DIZ; in short: as §2

Structure (SMILES) | zone of inhibition at 100 µg/disc [mm]
COc1cc(C2CC(c3ccc(C)cc3)=Cc3n[nH]c(O)c32)cc(OC)c1OC (configuration not stated) | 0
Cc1ccc(C2CC(c3ccccc3)=Cc3n[nH]c(O)c32)cc1 (configuration not stated) | 0

tested on: Rhizoctonia solani; test: Antifungal activity against Rhizoctonia solani ITCC 5563 by food poisoning method; format: functional; conditions: not given
In short: (§3)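 Poisoned food technique on PDA at several concentrations. A 5 mm mycelial plug from the growing edge of a 2-week-old colony was placed inoculum-side down at the plate centre. Plates incubated at 27 °C until control growth was nearly complete. Colony diameter measured, percent inhibition calculated against control, LC50 derived. Four replicates per treatment.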

Structure (SMILES) | LC50 [µg/mL]
COc1cc(C2CC(c3ccc(C)cc3)=Cc3n[nH]c(O)c32)cc(OC)c1OC (configuration not stated) | 738 (≈ 1880 µM)
Cc1ccc(C2CC(c3ccccc3)=Cc3n[nH]c(O)c32)cc1 (configuration not stated) | 745 (≈ 2460 µM)

tested on: Athelia rolfsii; test: Antifungal activity against Athelia rolfsii ITCC 6181 by food poisoning method; format: functional; conditions: Agroathelia rolfsii; in short: as §3

Structure (SMILES) | LC50 [µg/mL]
COc1cc(C2CC(c3ccc(C)cc3)=Cc3n[nH]c(O)c32)cc(OC)c1OC (configuration not stated) | 1170 (≈ 2990 µM)
Cc1ccc(C2CC(c3ccccc3)=Cc3n[nH]c(O)c32)cc1 (configuration not stated) | 922 (≈ 3050 µM)

tested on: Radical scavenging activity; test: Antioxidant activity assessed as DPPH free radical scavenging activity at 100 ug/mL after 20 min by UV-Vis spectrophotometric analysis; format: functional; conditions: not given; in short: as §1

Structure (SMILES) | Activity [%]
COc1cc(C2CC(c3ccc(C)cc3)=Cc3n[nH]c(O)c32)cc(OC)c1OC (configuration not stated) | 90.8
Cc1ccc(C2CC(c3ccccc3)=Cc3n[nH]c(O)c32)cc1 (configuration not stated) | 41.2

tested on: Radical scavenging activity; test: Antioxidant activity assessed as DPPH free radical scavenging activity at 500 ug/mL after 20 min by UV-Vis spectrophotometric analysis; format: functional; conditions: not given; in short: as §1

Structure (SMILES) | Activity [%]
COc1cc(C2CC(c3ccc(C)cc3)=Cc3n[nH]c(O)c32)cc(OC)c1OC (configuration not stated) | 90.6
Cc1ccc(C2CC(c3ccccc3)=Cc3n[nH]c(O)c32)cc1 (configuration not stated) | 85.7

tested on: Staphylococcus aureus; test: Antibacterial activity against Staphylococcus aureus MTCC 3160 assessed as growth inhibition at 100 ug/disk after 24 hr by disk diffusion method; format: functional; conditions: MTCC 3160, 24 h, read-out: DIZ; in short: as §2

Structure (SMILES) | zone of inhibition at 100 µg/disc [mm]
COc1cc(C2CC(c3ccc(C)cc3)=Cc3n[nH]c(O)c32)cc(OC)c1OC (configuration not stated) | 0
Cc1ccc(C2CC(c3ccccc3)=Cc3n[nH]c(O)c32)cc1 (configuration not stated) | 5

tested on: Radical scavenging activity; test: Antioxidant activity assessed as DPPH free radical scavenging activity at 60 ug/mL after 20 min by UV-Vis spectrophotometric analysis; format: functional; conditions: not given; in short: as §1

Structure (SMILES) | Activity [%]
COc1cc(C2CC(c3ccc(C)cc3)=Cc3n[nH]c(O)c32)cc(OC)c1OC (configuration not stated) | 79.3
Cc1ccc(C2CC(c3ccccc3)=Cc3n[nH]c(O)c32)cc1 (configuration not stated) | 35.1

tested on: Dickeya chrysanthemi; test: Antibacterial activity against Erwinia chrysanthemi ITCC B-40 assessed as as growth inhibition at 100 ug/disk after 24 hr by disk diffusion method; format: functional; conditions: ITCC B-40, 24 h, read-out: DIZ; in short: as §2

Structure (SMILES) | zone of inhibition at 100 µg/disc [mm]
COc1cc(C2CC(c3ccc(C)cc3)=Cc3n[nH]c(O)c32)cc(OC)c1OC (configuration not stated) | 0
Cc1ccc(C2CC(c3ccccc3)=Cc3n[nH]c(O)c32)cc1 (configuration not stated) | 0

tested on: Bacillus pumilus; test: Antibacterial activity against Bacillus pumilus MTCC 2466 assessed as growth inhibition at 100 ug/disk after 24 hr by disk diffusion method; format: functional; conditions: MTCC 2466, 24 h, read-out: DIZ; in short: as §2

Structure (SMILES) | zone of inhibition at 100 µg/disc [mm]
COc1cc(C2CC(c3ccc(C)cc3)=Cc3n[nH]c(O)c32)cc(OC)c1OC (configuration not stated) | 0
Cc1ccc(C2CC(c3ccccc3)=Cc3n[nH]c(O)c32)cc1 (configuration not stated) | 0

Source: ChEMBL document CHEMBL3045565, “Microwave synthesis, characterization and bio-efficacy evaluation of novel chalcone based 6-carbethoxy-2-cyclohexen-1-one and 2H-indazol-3-ol derivatives” (Eur J Med Chem, 2013)
